According to ChEMBL document CHEMBL1140191, “Lynamicins A-E, chlorinated bisindole pyrrole antibiotics from a novel marine actinomycete” (J Nat Prod, 2008):
Values after ≈ are worked out from the molar mass of the structure shown.

Assays:
[1] = test system: Herpesviridae sp.; assay: Antiviral activity against HSV; assay type: functional, organism-based
[2] = test system: Enterococcus faecium; assay: Antibacterial activity against vancomycin-resistant Enterococcus faecium ATCC 700221 after 14 to 16 hrs by serial microbroth dilution method; assay type: functional
Procedure, shortened: (§1)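 Broth microdilution MIC per NCCLS standards in cation-adjusted Mueller-Hinton broth, without CO2. Final inoculum approximately 5 × 10^5 cfu/mL. Incubated 35 °C for 14-16 h. MIC taken as the lowest drug concentration preventing visible growth.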

[3] = test system: Staphylococcus epidermidis; assay: Antibacterial activity against multi drug-resistant Staphylococcus epidermidis ATCC 700582 after 14 to 16 hrs by serial microbroth dilution method; assay type: functional; procedure, shortened: as §1
[4] = test system: Haemophilus influenzae; assay: Antibacterial activity against Haemophilus influenzae ATCC 49766 after 14 to 16 hrs; assay type: functional
Procedure, shortened: (§2)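 Serial microbroth dilution (NCCLS) in Haemophilus Test Medium in a CO2 incubator. Final inoculum about 5 × 10^5 cfu/mL, 35 °C for 14-16 h. MIC is the lowest drug concentration preventing visible growth.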

[5] = test system: Streptococcus pneumoniae; assay: Antibacterial activity against penicillin-sensitive Streptococcus pneumoniae ATCC 49619 after 14 to 16 hrs; assay type: functional
Procedure, shortened: (§3)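 Serial microbroth dilution MIC per NCCLS in cation-adjusted Mueller-Hinton broth II with lysed horse blood. Incubated in a CO2 incubator at 35 °C for 14-16 h. Final inoculum approximately 5 × 10^5 cfu/mL. MIC read as the lowest concentration with no visible growth.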

[6] = test system: Staphylococcus aureus; assay: Antibacterial activity against methicillin-resistant Staphylococcus aureus ATCC 43300 after 14 to 16 hrs by serial microbroth dilution method; assay type: functional; procedure, shortened: as §1
[7] = test system: Staphylococcus epidermidis; assay: Antibacterial activity against multi drug-resistant Staphylococcus epidermidis ATCC 700578 after 14 to 16 hrs by serial microbroth dilution method; assay type: functional; procedure, shortened: as §1
[8] = test system: Escherichia coli; assay: Antibacterial activity against Escherichia coli imp permeable mutant after 14 to 16 hrs by serial microbroth dilution method; assay type: functional; procedure, shortened: as §1
[9] = test system: Enterococcus faecalis; assay: Antibacterial activity against vancomycin-sensitive Enterococcus faecalis ATCC 29212 after 14 to 16 hrs by serial microbroth dilution method; assay type: functional
Procedure, shortened: (§4)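 NCCLS broth microdilution in cation-adjusted Mueller-Hinton broth, no CO2 incubation. Final inoculum about 5 × 10^5 cfu/mL. Plates held at 35 °C for 14-16 h. MIC read as the lowest concentration with no visible bacterial growth.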

[10] = test system: Staphylococcus aureus; assay: Antibacterial activity against methicillin-sensitive Staphylococcus aureus ATCC 29213 after 14 to 16 hrs by serial microbroth dilution method; assay type: functional; procedure, shortened: as §4
[11] = test system: Streptococcus pneumoniae; assay: Antibacterial activity against penicillin-resistant Streptococcus pneumoniae ATCC 51915after 14 to 16 hrs; assay type: functional; procedure, shortened: as §3
[12] = test system: Haemophilus influenzae; assay: Antibacterial activity against Haemophilus influenzae ATCC […] after 14 to 16 hrs; assay type: functional; procedure, shortened: as §2

`O=C(O)c1[nH]c(C(=O)O)c(-c2c[nH]c3ccccc23)c1-c1c[nH]c2ccccc12` [LYCOGALIC ACID A] showed an IC50 [1] of 17.2 µg/mL (≈ 44.6 µM).
For `COC(=O)c1[nH]c(C(=O)OC)c(-c2c[nH]c3ccccc23)c1-c1c[nH]c2ccccc12` [LYCOGARUBIN C], the IC50 [1] was 17.2 µg/mL (≈ 41.6 µM).
Work on `COC(=O)c1[nH]cc(-c2c[nH]c3ccc(Cl)cc23)c1-c1c[nH]c2ccc(Cl)cc12` [LYNAMICIN A] yielded an MIC [2] of 19 µM (≈ 8.06 µg/mL), an MIC [3] of 9.5 µM (≈ 4.03 µg/mL) and an MIC [4] of 28 µM (≈ 11.9 µg/mL). The MIC [5] was 57 µM (≈ 24.2 µg/mL), the MIC [6] was 4.7 µM (≈ 1.99 µg/mL) and the MIC [7] was 9.5 µM (≈ 4.03 µg/mL). It also gave an MIC [8] of 16 µM (≈ 6.79 µg/mL), an MIC [9] of 19 µM (≈ 8.06 µg/mL) and an MIC [10] of 4.3 µM (≈ 1.82 µg/mL). The MIC [11] was 57 µM (≈ 24.2 µg/mL) and the MIC [12] was 38 µM (≈ 16.1 µg/mL).
`COC(=O)c1[nH]cc(-c2c[nH]c3cc(Cl)c(Cl)cc23)c1-c1c[nH]c2ccc(Cl)cc12` [LYNAMICIN B] showed an MIC [2] of 4.4 µM (≈ 2.02 µg/mL), an MIC [3] of 2.2 µM (≈ 1.01 µg/mL) and an MIC [4] of 13 µM (≈ 5.96 µg/mL). For the same compound, the MIC [5] was 18 µM (≈ 8.26 µg/mL), the MIC [6] was 2.2 µM (≈ 1.01 µg/mL) and the MIC [7] was 2.2 µM (≈ 1.01 µg/mL). The MIC [8] was 13 µM (≈ 5.96 µg/mL), the MIC [9] was 3.3 µM (≈ 1.51 µg/mL) and the MIC [10] was 1.8 µM (≈ 0.826 µg/mL). The MIC [11] was 18 µM (≈ 8.26 µg/mL) and the MIC [12] was 4.4 µM (≈ 2.02 µg/mL).
`Clc1cc2[nH]cc(-c3c[nH]cc3-c3c[nH]c4cc(Cl)c(Cl)cc34)c2cc1Cl` [LYNAMICIN C] gave an MIC [2] of 4.6 µM (≈ 2 µg/mL), an MIC [3] of 2.3 µM (≈ 1 µg/mL) and an MIC [4] of 15 µM (≈ 6.53 µg/mL). The MIC [5] was 46 µM (≈ 20 µg/mL), the MIC [6] was 3.5 µM (≈ 1.52 µg/mL) and the MIC [7] was 2.3 µM (≈ 1 µg/mL). The MIC [8] was 15 µM (≈ 6.53 µg/mL), the MIC [9] was 5.8 µM (≈ 2.52 µg/mL) and the MIC [10] was 2.5 µM (≈ 1.09 µg/mL). It also gave an MIC [11] of 46 µM (≈ 20 µg/mL) and an MIC [12] of 9.2 µM (≈ 4 µg/mL).
Compound `COC(=O)c1[nH]c(C(=O)OC)c(-c2c[nH]c3ccc(Cl)cc23)c1-c1c[nH]c2ccc(Cl)cc12` [LYNAMICIN D] has an MIC [2] of 17 µM (≈ 8.2 µg/mL), an MIC [3] of 8.3 µM (≈ 4 µg/mL) and an MIC [4] of 17 µM (≈ 8.2 µg/mL). The MIC [5] was 50 µM (≈ 24.1 µg/mL), the MIC [6] was 6.2 µM (≈ 2.99 µg/mL) and the MIC [7] was 8.3 µM (≈ 4 µg/mL). The MIC [8] was > 67 µM, the MIC [9] was 17 µM (≈ 8.2 µg/mL) and the MIC [10] was 6.2 µM (≈ 2.99 µg/mL). It also gave an MIC [11] of 42 µM (≈ 20.3 µg/mL) and an MIC [12] of 10 µM (≈ 4.82 µg/mL).
For `COC(=O)c1[nH]c(C(=O)OC)c(-c2c[nH]c3ccc(Cl)cc23)c1-c1c[nH]c2ccccc12` [LYNAMICIN E], the MIC [2] was > 54 µM, the MIC [3] was > 72 µM and the MIC [4] was > 72 µM. The MIC [5] was > 72 µM, the MIC [6] was 27 µM (≈ 12.1 µg/mL) and the MIC [7] was 45 µM (≈ 20.2 µg/mL). For the same compound, the MIC [8] was > 72 µM, the MIC [9] was > 54 µM and the MIC [10] was > 45 µM. The MIC [11] was > 72 µM and the MIC [12] was > 72 µM.
